SMILES strings stand for the structures. Active and inactive are the calls of the source.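 The calls were made as follows, unless noted: active = current rise at least 3 SD above the untreated control mean in each of two repeat wells; inactive = the rest.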

The nature of test [1]: nonspecific flux increase, KCNQ1-free cells – parental CHO cells, counter-screen for KCNQ1 potentiator project (AID 493006;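 active = duplicate-averaged activation above buffer control mean plus 5 SD of those controls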;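 as to activation: fluorescence ratio of max minus min over baseline after K+ and Tl+ depolarization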). Particulars: parental CHO-K1 cells, FluxOR thallium flux, at 10 µM; hits give high values. The method in brief:
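Material: parental CHO-K1 cells, FluxOR dye-loaded; Also added: Potassium/thallium depolarization pulse; Schedule: overnight 37 °C plating, 90 min dye, 20 min dark compound; Signal: kinetic FluxOR fluorescence, 10 s baseline, 110 s after stimulus.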
(In general: Counterscreens check selectivity or assay interference.)

Test [2] addresses Potassium voltage-gated channel subfamily KQT member 1 (Homo sapiens) (UniProt P51787). As to the kind of experiment: enhancement of KCNQ1 channel thallium flux – FluxOR thallium flux, CHO cells, duplicates, confirmation (AID 493007;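 active = potentiation averaged over duplicate wells exceeding buffer-only control mean by more than 3 SD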;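 as to outcome: cells depolarized by a potassium plus thallium sulfate stimulus after compound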). Particulars: KCNQ1 cell line, FluxOR thallium flux fluorescence, at 10 µM; hits give high values, % of reference activator effect, buffer zero. The method in brief: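 System: KCNQ1-expressing CHO cell line; technique: kinetic thallium influx fluorescence with FluxOR dye, 10 s baseline, 110 s post-stimulus; timing: dye 90 min then compound 20 min, both at room temperature; controls: buffer-only wells as 0% and R-L3 activator as 100%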

Test [3] deals with Potassium voltage-gated channel subfamily KQT member 2 (Rattus norvegicus) (UniProt O88943). The test can be described thus: KCNQ2 thallium flux enhancement – KCNQ2-CHO-K1 cells, selectivity assay for KCNQ1 potentiator project (AID 493009;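 active = mean duplicate potentiation above the buffer control mean plus 5 SD of buffer wells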;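 also: assay conditions were tuned for KCNQ1 rather than KCNQ2 modulators; signal is max minus min fluorescence divided by baseline after thallium stimulus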). To be noted: FluxOR thallium flux fluorescence, at 10 µM; hits give high values, scaled: buffer 0, activator control 100.
Chain of Potassium voltage-gated channel subfamily KQT member 2 (Rattus norvegicus) (O88943 whole entry, looked up): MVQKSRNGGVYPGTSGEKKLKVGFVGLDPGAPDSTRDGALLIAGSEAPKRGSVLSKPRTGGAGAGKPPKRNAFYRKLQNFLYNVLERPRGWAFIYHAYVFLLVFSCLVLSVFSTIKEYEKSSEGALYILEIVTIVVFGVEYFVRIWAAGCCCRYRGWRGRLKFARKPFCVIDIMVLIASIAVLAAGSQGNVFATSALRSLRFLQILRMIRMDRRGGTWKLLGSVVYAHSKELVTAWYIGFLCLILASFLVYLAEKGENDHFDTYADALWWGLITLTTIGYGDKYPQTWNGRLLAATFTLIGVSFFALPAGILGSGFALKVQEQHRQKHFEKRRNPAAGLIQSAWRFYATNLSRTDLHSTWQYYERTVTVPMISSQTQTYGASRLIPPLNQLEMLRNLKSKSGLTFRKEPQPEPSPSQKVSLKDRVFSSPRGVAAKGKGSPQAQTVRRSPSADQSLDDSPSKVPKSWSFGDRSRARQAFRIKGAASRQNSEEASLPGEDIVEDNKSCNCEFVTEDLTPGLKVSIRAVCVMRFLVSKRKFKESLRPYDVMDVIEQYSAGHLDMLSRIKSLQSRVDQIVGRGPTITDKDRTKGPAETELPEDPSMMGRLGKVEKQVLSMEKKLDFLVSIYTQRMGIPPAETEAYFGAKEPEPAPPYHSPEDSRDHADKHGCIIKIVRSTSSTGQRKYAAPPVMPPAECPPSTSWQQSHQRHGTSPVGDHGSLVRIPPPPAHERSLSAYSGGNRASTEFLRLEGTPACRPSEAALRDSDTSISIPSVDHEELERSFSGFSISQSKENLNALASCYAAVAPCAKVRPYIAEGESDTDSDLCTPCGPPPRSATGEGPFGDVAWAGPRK
Test [4] concerns the target Potassium voltage-gated channel subfamily KQT member 1 (Homo sapiens) (UniProt P51787). The test can be described thus: KCNQ1 activators by electrophysiology – IonWorks patch clamp, KCNQ1-CHO cells, orthogonal assay for KCNQ1 potentiator project, confirmation (AID 493184).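 As to current potentiation: percent change of the same well's current before compound addition so 0% = no change.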 Particulars: automated patch clamp current, at 10 µM; hits give high values. The method in brief: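 Test system: KCNQ1-expressing CHO cells. Medium: pH 7.4 external bath. Probe or stimulus: voltage step from -90 mV holding to +40 mV, 2,000 ms. Compound: 10 µM final, single point. Detection: automated perforated-patch electrophysiology. Read-out: percent current increase versus pre-compound level. Repeats: two replicates.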
Background: In patch-clamp work, channel activity is measured electrically.

Chain of Potassium voltage-gated channel subfamily KQT member 1 (Homo sapiens) (P51787 whole entry, looked up): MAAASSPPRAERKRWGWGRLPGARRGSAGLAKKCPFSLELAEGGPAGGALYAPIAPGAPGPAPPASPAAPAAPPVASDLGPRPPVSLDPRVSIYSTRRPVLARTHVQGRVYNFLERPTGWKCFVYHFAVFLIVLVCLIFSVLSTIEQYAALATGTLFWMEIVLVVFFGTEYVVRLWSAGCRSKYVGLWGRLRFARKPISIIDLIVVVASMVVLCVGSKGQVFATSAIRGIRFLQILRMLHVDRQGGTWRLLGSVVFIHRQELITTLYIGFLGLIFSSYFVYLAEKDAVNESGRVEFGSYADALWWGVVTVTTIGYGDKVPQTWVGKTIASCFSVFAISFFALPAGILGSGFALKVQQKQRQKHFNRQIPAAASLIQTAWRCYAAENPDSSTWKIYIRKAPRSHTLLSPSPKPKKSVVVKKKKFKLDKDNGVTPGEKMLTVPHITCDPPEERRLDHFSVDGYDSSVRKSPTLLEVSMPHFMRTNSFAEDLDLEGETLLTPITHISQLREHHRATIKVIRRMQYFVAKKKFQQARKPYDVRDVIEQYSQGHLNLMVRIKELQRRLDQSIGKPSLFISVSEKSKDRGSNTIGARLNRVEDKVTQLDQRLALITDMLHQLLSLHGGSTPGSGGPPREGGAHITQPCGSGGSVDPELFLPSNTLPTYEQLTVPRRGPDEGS

`CCCOC(=S)NC(=O)c1sc2ccccc2c1Cl`: in test [1], the activation is 294% (active). Besides, the potentiation in test [2] was 106% (active); in test [3], 274% (active). Moreover, the outcome in test [4] was inactive.

As to `COc1ccc(-c2csc(NC(=S)NC(=O)c3cccs3)n2)cc1OC`, the result in test [1] and in test [4] was inactive. The values for the potentiation in test [2] and in test [3] were 40% (active) and 216% (active), respectively.

As for `CC(/C=N/n1c(-c2ccc(C)cc2)n[nH]c1=S)=C\c1ccco1`, the result in test [1], in test [2], in test [3] and in test [4] was inactive.

On to `CC1(C)CC(N2CCOCC2)=CC(=[N+]2CCOCC2)C1`, for which the outcome in test [1], in test [2], in test [3] and in test [4] was inactive.

`O=C(CC1(O)C(=O)N(C/C=C/c2ccccc2)c2ccccc21)c1ccccn1` (stereo not given): the result in test [1], in test [2], in test [3] and in test [4] was inactive.

Turning to `CCCCCCCCCCCC(=O)NC(Cc1ccc(OC)c([N+](=O)[O-])c1)C(=O)O` (stereo not given), in test [1], the activation was 372% (active). The potentiation in test [2] was 116% (active); in test [3] it was 349% (active). Further, in test [4], the outcome was inactive.

For the compound `CCC1(c2ccccc2)NC(=O)N(CC(=O)Nc2ccccc2C(=O)N2CCCCC2)C1=O` (stereo not given), the result in test [1], in test [2], in test [3] and in test [4] was inactive.

Regarding `CC1Cc2cc(/C=C3/SC(=S)NC3=O)ccc2O1` (stereo not given), the outcome in test [1], in test [2] and in test [3] was inactive. For the same compound, in test [4], the current potentiation is 24.4% (active).

Consider `CCOc1ccc(C2C(C#N)=C(N)N(c3sc4c(c3C#N)CCCC4)C3=C2C(=O)CCC3)cc1` (stereo not given), for which the outcome in test [1], in test [2], in test [3] and in test [4] was inactive.

With `CC(C)c1ccc(/C=C2\SC(N3CCOCC3)=NC2=O)cc1`, the outcome in test [1], in test [2] and in test [4] was inactive. For the same compound, the potentiation in test [3] is 146% (active).

As to `CC1Cc2ccccc2N1C(=S)NC(=O)c1cccc(Br)c1` (stereo not given), in test [1], the activation is 726% (active). Further, the potentiation in test [2] is 224% (active); in test [3] it was 576% (active). In addition, in test [4], the outcome was inactive.

With `Cc1cc(/C=C2\C(=N)N3N=C(c4ccco4)SC3=NC2=O)c(C)n1Cc1ccccc1`, the outcome in test [1], in test [3] and in test [4] was inactive. The potentiation in test [2] was 37% (active).

With `CCCOc1ccc(Cc2nc(N)nc(N)n2)cc1`, the outcome in test [1], in test [2], in test [3] and in test [4] was inactive.

On to `O=S(=O)(NCCOc1ccccc1)c1ccc2ccccc2c1`, for which the outcome in test [1], in test [2], in test [3] and in test [4] was inactive.

Regarding `COc1ccc(OCC(=O)Nc2cccc(C(C)=O)c2)cc1`, the outcome in test [1], in test [2], in test [3] and in test [4] was inactive.

As for `Fc1ccc(COc2ccc(Br)cc2CNCc2ccncc2)cc1`, the outcome in test [1], in test [2], in test [3] and in test [4] was inactive.

As to `CSc1nc(Nc2ccc(Cl)cc2)c(C#N)c(=O)[nH]1`, the result in test [1], in test [2], in test [3] and in test [4] was inactive.

Take `COC(=O)c1cccc(NC(=O)CSc2nncn2-c2ccccn2)c1`: the result in test [1], in test [2], in test [3] and in test [4] was inactive.

Consider `CCCC(=O)N1CCN(Cc2nc3cc([N+](=O)[O-])ccc3n2C)CC1`, for which the outcome in test [1], in test [2], in test [3] and in test [4] was inactive.

As to `O=C(Nc1nnc(-c2ccc(F)cc2)o1)c1cc(Cl)sc1Cl`, the activation in test [1] was 330% (active). The potentiation in test [2] is 118% (active); in test [3], 284% (active). Besides, the result in test [4] was inactive.

For the compound `COc1ccc(N2CCN(C(=O)COC(=O)/C=C/c3ccc(OC(F)F)cc3)CC2)cc1`, the activation in test [1] was 178% (active). In addition, the results for the potentiation in test [2] and in test [3] were 64.5% (active) and 228% (active), respectively. In addition, the outcome in test [4] was inactive.

For `CCCCn1c(-c2csc3c2CCC(C)C3)n[nH]c1=S` (stereo not given), in test [1], the activation is 145% (active). Further, the values for the potentiation in test [2] and in test [3] were 75.5% (active) and 150% (active), respectively. Besides, the result in test [4] was inactive.

Consider `O=C(Nc1ccncc1)c1ccc([N+](=O)[O-])cc1Cl`, for which the outcome in test [1], in test [2], in test [3] and in test [4] was inactive.

As to `CC1CCc2c(sc3[nH]c(=S)n(C)c(=O)c23)C1` (stereo not given), the activation in test [1] is 446% (active). Further, the potentiation in test [2] was 254% (active); in test [3], 552% (active). Besides, the outcome in test [4] was inactive.

On to `COc1cccc(/C=N/n2c(-c3cccs3)n[nH]c2=S)c1`, for which the activation in test [1] was 286% (active). Moreover, the potentiation was 160% (active) in test [2] and 265% (active) in test [3]. Moreover, the outcome in test [4] was inactive.

With `CCC1Oc2ccc(C)cc2N(CC(=O)N(Cc2ccc(C)o2)C2CC(C)(C)NC(C)(C)C2)C1=O` (stereo not given), the activation in test [1] is 152% (active). Besides, the potentiation in test [2] was 63.5% (active); in test [3], 166% (active). Moreover, the result in test [4] was inactive.

Turning to `O=C(COc1cccnc1[N+](=O)[O-])Nc1cccc(S(=O)(=O)N2CCCCC2)c1`, the result in test [1], in test [2], in test [3] and in test [4] was inactive.

In the case of `Cc1cc(C)nc(CCNC(=O)c2cc(COc3ccccc3)on2)n1`, the result in test [1], in test [2], in test [3] and in test [4] was inactive.

For the compound `C=CCC(=O)N1CCC(n2nccc2NC(=O)CCOc2ccccc2)CC1`, the outcome in test [1], in test [2], in test [3] and in test [4] was inactive.

Consider `CN(C)c1ccc(C(=O)Nc2nnc(C3=COCCO3)o2)cc1`, for which the outcome in test [1], in test [2], in test [3] and in test [4] was inactive.

These data come from PubChem BioAssay.
